TRPC6 inhibitor: blocks the mouse TRPC6 cation channel; Q61143; HEK293-TRPC6, membrane potential dye, ACh-evoked depolarization; active compounds read low; B-score at 10 µM; 310,000 tested, 1.1% active; AID 2553;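 active = B-score under library mean minus 3 SD, initial fluorescence not abnormally high, positive integrated signal ratio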;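 note: B-score derived from integrated fluorescence ratio over the kinetic read; more negative B-score means stronger inhibition of depolarization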
TRPC6 act: mouse TRPC6 channel activation | HEK293-TRPC6 membrane potential dye fluorescence; active compounds read high | AID 2550 | B-score at 10 µM | 310,000 tested, 0.13% active;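 active = B-score of the integrated fluorescence ratio above library mean plus 3 SD, and starting fluorescence ratio within library mean plus 5 SD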;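 note: higher score means more depolarization so channel activation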
TRPC4 block: inhibitors of mouse TRPC4 channel; Q9QUQ5; HEK293 TRPC4beta/mu-opioid, DAMGO-evoked Fluo4 calcium flux; active compounds read low; B-score at 10 µM; 300,000 tested, 0.39% active; AID 2247;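 active = B-score over 3 SD under the library average, no early fluorescence shift, positive overall ratio signal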
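test system = HEK293 cells with stable TRPC4beta plus mu-opioid receptor expression | detection = Fluo4 Ca2+ flux fluorescence | read-out = integrated fluorescence ratio relative to baseline, converted to per-well B score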
TRPC4 agonist: activators of mouse TRPC4 channel; 310,000 tested, 0.49% active; Q9QUQ5; HEK293 TRPC4beta/mu-opioid, Fluo4 calcium fluorescence; active compounds read high; B-score at 10 µM;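 active = B-score above 5 SD of library B-scores, and initial fluorescence ratio not above library mean plus 5 SD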;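 note: positive B-score marks a calcium rise read as TRPC4 activation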
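Technique: kinetic Fluo4 calcium fluorescence; Test system: TRPC4beta and mu-opioid receptor HEK293 stable cells; Measure: B-scored integrated calcium fluorescence ratio; Benchmarks: low control buffer alone, high control maximal DAMGO; Schedule: 45 min room-temperature Fluo4 loading, 110 s read.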
TRPC4 potent: TRPC4 (mouse) allosteric potentiation | Q9QUQ5 | HEK293 TRPC4beta/mu-opioid, DAMGO EC20, Fluo-4 Ca2+ flux; active compounds read high | B-score at 10 µM | 310,000 tested, 0.42% active | AID 2227;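 active = B-score of calcium response area above 5 SD of library B-scores, with initial fluorescence ratio within 5 SD of library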;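 note: B-score of integrated fluorescence ratio over time as area under calcium response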
TRPC4 sel inh 2: mouse TRPC4 off-target activity of TRPC6 inhibitors, second screen | AID 2776 | inhibition, % at 10 µM | shares compounds with TRPC6 inhibitor | 920 tested, 42% active | HEK293 TRPC4/MOR, membrane potential dye fluorescence; channel activated by saturating DAMGO dose;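 active = compounds whose fluorescence signal differed from control wells by over 3 SD, either direction, in both duplicate plates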
TRPC4 spec: mouse TRPC4 off-target activity of TRPC6 inhibitors; shares compounds with TRPC6 inhibitor; HEK293 TRPC4/mu-opioid, membrane potential fluorescence; activity change, negative = inhibition, % at 10 µM; 920 tested, 61% active;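 active = rise or fall in signal beyond 3 SD of buffer-only wells in both replicate plates, either sign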;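 note: integrated kinetic ratio of fluorescence range over baseline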
HEK293 MPD ctr 2-1: parental HEK293 nonspecific activity of TRPC6 inhibitors, second screen. shares compounds with TRPC6 inhibitor. signal change vs control, % at 10 µM. AID 2779. 920 tested, 31% active. parental HEK293 membrane potential dye fluorescence; maximal acetylcholine challenge after compound addition;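 active = membrane potential signal moving either way by over 3 SD of the maximum-effect control, in both duplicate plates, meaning non-specific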
HEK293 MPD ctr-1: parental HEK293 nonspecific activity of TRPC6 inhibitors | shares compounds with TRPC6 inhibitor | 920 tested, 60% active | parental HEK293 membrane potential dye fluorescence | membrane potential signal change, % at 10 µM;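 active = membrane potential signal shifting up or down by more than 3 SD of buffer-only wells, on both duplicate plates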
HEK293 MPD ctr-2: parental HEK293 nonspecific activity of TRPC6 modulators; shares compounds with TRPC6 inhibitor; membrane potential dye fluorescence; membrane potential signal change, % at 10 µM; 2,400 tested, 51% active; AID 488924;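 active = membrane potential signal moves up or down beyond 5 SD from buffer-only wells, on both duplicate plates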
HEK293 MPD ctr 2-2: second check of TRPC6 modulator effects in parental HEK293 cells; shares compounds with TRPC6 inhibitor; 2,400 tested, 14% active; inhibition, % at 10 µM; membrane potential dye fluorescence; after compound, maximal acetylcholine stimulation;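 active = membrane potential signal drops by more than 5 SD from the mean control signal, in both duplicate plates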;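 note: plate controls were acetylcholine ECmax control wells for no effect and buffer only wells for full effect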
TRPC4 ctr mod: tests whether TRPC6 modulators also affect mouse TRPC4; HEK293 TRPC4/mu-opioid, membrane potential fluorescence; AID 488927; percent change from control (negative = decrease, positive = increase), % at 10 µM; shares compounds with TRPC6 inhibitor; 2,400 tested, 69% active;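 active = membrane potential signal moved up or down beyond 5 SD of buffer control wells, in both duplicate plates, actives on both sides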;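 note: plate controls were assay buffer wells for no effect and DAMGO maximal-effect wells for full effect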
TRPC4/MOR inh 2: second check of whether TRPC6 modulators also affect mouse TRPC4; shares compounds with TRPC6 inhibitor; HEK293 TRPC4/mu-opioid, membrane potential dye fluorescence; stimulated with maximal-effect DAMGO; inhibition, % at 10 µM; 2,400 tested, 55% active;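 active = drop in membrane potential signal beyond 5 SD of the control wells in both duplicate plates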;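 note: TRPC4 counter screen for TRPC6 hits run under conditions tuned for TRPC6 not TRPC4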
TRPC6 inh conf: confirmation of mouse TRPC6 inhibitors; HEK293-TRPC6, membrane potential dye, ACh-evoked depolarization; shares compounds with TRPC6 inhibitor; AID 488960; 3,300 tested, 43% active; inhibition, % at 10 µM;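 active = fluorescence ratio falls more than 5 SD below the full-stimulation control mean, in both duplicate runs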;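 note: integrated fluorescence ratio of peak minus minimum over baseline after agonist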
TRPC6 act conf: confirmation of mouse TRPC6 activators | 2,800 tested, 11% active | shares compounds with TRPC6 inhibitor | HEK293-TRPC6 membrane potential dye fluorescence, FDSS | activation, % at 10 µM;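 active = ratio signal rise beyond 5 SD above unstimulated control wells' mean, seen in both duplicate runs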;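 note: plate controls were buffer EC0 wells for no effect and acetylcholine ECmax response for full effect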
An asterisk follows results filed as active; i = inactive; · = not tested or not shown. Hits are enriched below; roughly 2.3% of the tested compounds scored in any of these assays.

SMILES | TRPC6 inhibitor | TRPC6 act | TRPC4 block | TRPC4 agonist | TRPC4 potent | HEK293 MPD ctr-2 | HEK293 MPD ctr 2-2 | TRPC4 ctr mod | TRPC4/MOR inh 2 | TRPC6 inh conf | TRPC6 act conf | others
COc1ccccc1CCNC(=O)c1cccc(S(=O)(=O)NCc2ccccc2)c1 | i | i | i | i | i | · | · | · | · | · | ·
CN1CCN(S(=O)(=O)c2cccc(C(=O)N(Cc3nnc(-c4ccccc4Cl)o3)C3CC3)c2)CC1 | i | i | i | i | i | · | · | · | · | · | ·
CN1CCCC1CCNc1ccc2oc3ccccc3c(=O)c2c1 (stereo not drawn) | -5.6* | i | i | i | i | 178%* | i | 14%* | 44%* | 44%* | ·
CC[n+]1c(/C=C/c2ccc(OC(C)=O)c(OC)c2)ccc2ccccc21 | -7.6* | i | i | i | i | -264%* | 124%* | -45%* | 70%* | 77%* | i
CCOc1ccc(OCc2ccc(C(=O)OCc3ccccn3)o2)cc1 | -6* | i | i | i | i | i | i | 11%* | i | i | i
CCN(CC)CCSc1nnc2c3cc(C)ccc3n(Cc3ccccc3)c2n1 | -7.1* | i | i | i | i | · | · | · | · | i | i | TRPC4 sel inh 2=27%*;TRPC4 spec=14%*;HEK293 MPD ctr 2-1=i;HEK293 MPD ctr-1=-213%*
S=C(NCCC(c1ccccc1)c1ccccc1)Nc1cccc(Cl)c1 | i | i | i | i | i | · | · | · | · | · | ·
C=CCN(c1ccccc1)S(=O)(=O)c1cccc(C(=O)NC2CCN(Cc3ccccc3)CC2)c1 | -6.6* | i | i | i | i | i | i | i | 57%* | i | i
CC(=O)c1cc(CN2CCN(C3CCN(C(C)C)CC3)C(CCO)C2)cs1 (stereo not drawn) | i | i | i | i | i | · | · | · | · | · | ·
Nc1nc(Nc2ccccc2)nc2ccccc12 | -22* | i | i | i | i | -200%* | 90%* | -46%* | 86%* | 86%* | i
O=C(Nc1cc(C(F)(F)F)ccc1N1CCOCC1)c1ccccc1 | i | i | i | i | i | · | · | · | · | · | ·
O=C1CCN1C1(C(=O)NC2CCCCC2)CCCC1 | i | i | i | i | i | · | · | · | · | · | ·
Cc1cc2nc(C3CCN(C(=S)NCCCOC(C)C)CC3)[nH]c2cc1C | i | i | i | i | i | · | · | · | · | · | ·
CN1CCN(c2ccccc2/C=C2/C(=O)Nc3ccccc32)CC1 | -5* | i | i | i | i | 120%* | i | 46%* | 72%* | i | ·
O=C(CCCOc1ccc(Cl)cc1Cl)N1CCN(c2ccccn2)CC1 | -9.3* | i | i | i | i | · | · | · | · | i | · | TRPC4 sel inh 2=i;TRPC4 spec=0.1%*;HEK293 MPD ctr 2-1=i;HEK293 MPD ctr-1=1.5%*
CC1(C)Cc2c(C#N)c(NCc3ccco3)nc(-c3ccco3)c2CO1 | i | i | i | i | i | · | · | · | · | · | ·
CCCCCC[N+](C)(C)CC/C=C1/c2ccccc2Sc2ccc(Cl)cc21 | -6.6* | i | -7* | i | i | · | · | · | · | 78%* | i | TRPC4 sel inh 2=i;TRPC4 spec=i;HEK293 MPD ctr 2-1=i;HEK293 MPD ctr-1=i
CCOC(=O)n1c(O)c(N=NC(N)=S)c2cc(C)ccc21 | i | i | i | i | i | · | · | · | · | · | ·
C=CCn1c(SCC(=O)c2cc(C)n(CC3CCCO3)c2C)nnc1-c1ccccc1 (stereo not drawn) | i | 16* | i | i | i | 110%* | i | 26%* | i | · | 82%*
CS(=O)(=O)N(CC(O)CON=C1c2ccccc2-c2ccccc21)c1ccc(F)cc1 (stereo not drawn) | i | i | i | i | i | · | · | · | · | · | ·
N#CC(c1cccc(Cl)c1)c1ccc2c(C(F)(F)F)cc(C(F)(F)F)nc2n1 (stereo not drawn) | -10* | i | i | i | i | · | · | · | · | 75%* | i | TRPC4 sel inh 2=i;TRPC4 spec=0.8%*;HEK293 MPD ctr 2-1=i;HEK293 MPD ctr-1=0.4%*
COc1ccc(OC)c(Nc2cc(C)nc3ccc(C)cc23)c1 | -7.5* | i | -6* | i | i | · | · | · | · | 67%* | i | TRPC4 sel inh 2=52%*;TRPC4 spec=-15%*;HEK293 MPD ctr 2-1=i;HEK293 MPD ctr-1=-239%*
CCC(C)(C)n1nnnc1C(c1cc2cc3c(cc2[nH]c1=O)OCO3)N1CCCCC1 (stereo not drawn) | -5.9* | i | i | i | i | i | i | i | i | i | ·
CCOc1ccc(NC(=O)CC2C(=O)N(CC)C(=S)N2CCN2CCOCC2)cc1 (stereo not drawn) | i | i | i | i | i | · | · | · | · | · | ·
Cc1ccc(CNc2ncc(-c3ccc4c(c3)OCO4)n2C)cc1 | i | i | i | i | i | · | · | · | · | · | ·
CNC(=S)NNC(=O)CSCc1c(Cl)cccc1Cl | i | i | i | i | i | · | · | · | · | · | ·
Cc1ccn2c(=O)c(C(=O)NCCCN3CCCC3=O)c(O)nc2c1 | -5.5* | i | i | i | i | -316%* | i | -45%* | i | i | i

Bioassay records deposited in PubChem by Johns Hopkins Ion Channel Center.
